{"source": "ChEMBL document CHEMBL2424543", "about": "“Enantioselective effects of (+)- and (-)-citronellal on animal and plant microtubules” (J Nat Prod, 2013)", "key": {"[1]": {"system": "HeLa", "test": "Effect on actin depolymerization in human HeLa cells at 27.5 uM after 30 mins by fluorescence assay", "type": "cell-based", "how_it_was_run": "(§1)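 HeLa or Ref52 cells were grown in DMEM with 10% fetal calf serum at 37 °C/5% CO2. Compound was dissolved in DMSO and diluted in serum-free DMEM. Cells were permeabilized and fixed in paraformaldehyde/Triton X-100. MTs were immunostained with DM1A plus an Alexa 488 secondary, and actin was stained with Alexa 555-phalloidin. Cells were examined by confocal microscopy.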"}, "[2]": {"target": "Tubulin beta-6 chain (Arabidopsis thaliana) (UniProt P29514)", "sequence (P29514 whole entry)": "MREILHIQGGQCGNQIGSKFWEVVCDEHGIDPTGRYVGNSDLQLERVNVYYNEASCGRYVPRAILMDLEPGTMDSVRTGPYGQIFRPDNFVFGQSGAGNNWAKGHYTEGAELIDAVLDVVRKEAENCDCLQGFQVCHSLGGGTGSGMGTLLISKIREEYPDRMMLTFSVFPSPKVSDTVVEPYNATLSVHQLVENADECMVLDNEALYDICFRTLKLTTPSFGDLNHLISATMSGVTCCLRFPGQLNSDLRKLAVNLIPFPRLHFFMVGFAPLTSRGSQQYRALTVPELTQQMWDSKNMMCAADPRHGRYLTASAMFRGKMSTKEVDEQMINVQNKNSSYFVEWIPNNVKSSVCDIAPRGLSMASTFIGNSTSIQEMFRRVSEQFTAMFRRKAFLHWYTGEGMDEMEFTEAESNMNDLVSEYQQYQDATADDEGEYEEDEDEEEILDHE", "test": "Effect on GFP-tagged tubulin beta6 polymerization in Arabidopsis thaliana (L.) Heynh assessed as growth of lagging end at 25 uM after 10 mins by confocal microscopic analysis (reference value: 3.54 +/- 2.48 um/min)"}, "[3]": {"system": "REF52", "test": "Induction of microtubule depolymerization in rat REF52 cells at 6.9 to 13.8 uM after 30 mins by fluorescence assay relative to control", "type": "cell-based"}, "[4]": {"system": "REF52", "test": "Induction of microtubule depolymerization in rat REF52 cells at 27.5 uM by fluorescence assay", "type": "cell-based", "details": "TDE = time-dependent effect"}, "[5]": {"system": "REF52", "test": "Induction of microtubule depolymerization in rat REF52 cells at 27.5 uM after 30 mins by fluorescence assay", "type": "cell-based"}, "[6]": {"system": "REF52", "test": "Effect on actin depolymerization in rat REF52 cells at 27.5 uM after 30 mins by fluorescence assay", "type": "cell-based", "how_it_was_run": "as §1"}, "[7]": {"system": "Arabidopsis thaliana", "test": "Effect on GFP-talin-tagged actin dynamics in Arabidopsis thaliana (L.) Heynh at 25 uM after 10 mins by confocal microscopic analysis", "how_it_was_run": "(§2)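 GFP-talin (actin marker) Arabidopsis Columbia seedlings were raised on MS medium with 4 days of dark stratification at 4 °C, then grown at 24 °C under a 16/8 h photoperiod. Cotyledons of 7-day-old seedlings were treated with 25 μM for 10 min. Actin fiber organization and dynamics were followed by confocal time-lapse imaging.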"}, "[8]": {"target": "Tubulin beta-6 chain (Arabidopsis thaliana) (UniProt P29514)", "test": "Effect on GFP-tagged tubulin beta6 polymerization in Arabidopsis thaliana (L.) Heynh at 25 uM after 10 mins by confocal microscopic analysis"}, "[9]": {"species_on_record": "Bos taurus", "test": "Inhibition of rhodamine-labeled bovine brain tubulin polymerization assessed as number of microtubules at 20 uM after 20 mins by fluorescence microscopic analysis relative to control", "how_it_was_run": "(§3)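 Purified bovine brain tubulin mixed with rhodamine-tubulin and GTP was polymerized in MRB80 (80 mM PIPES/KOH pH 6.8, 1 mM MgCl2, 1 mM EGTA) plus 6% glycerol, with 20 μM compound or 0.01% DMSO. Incubation was 20 min at 37 °C, stopped with 0.5% glutaraldehyde. MT number and total length were measured by wide-field fluorescence microscopy. Data are average ± SE, compared by Scheffe's test.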"}, "[10]": {"target": "Tubulin beta-6 chain (Arabidopsis thaliana) (UniProt P29514)", "test": "Effect on GFP-tagged tubulin beta6 polymerization in Arabidopsis thaliana (L.) Heynh assessed as shorten leading end at 25 uM after 10 mins by confocal microscopic analysis (reference value: 15.43 +/- 5.37 um/min)"}, "[11]": {"system": "HeLa", "test": "Induction of microtubule depolymerization in human HeLa cells at 27.5 uM after 30 mins by fluorescence assay", "type": "cell-based", "how_it_was_run": "as §1"}, "[12]": {"species_on_record": "Bos taurus", "test": "Inhibition of rhodamine-labeled bovine brain tubulin polymerization assessed as shorter microtubules at 20 uM after 20 mins by fluorescence microscopic analysis relative to control", "how_it_was_run": "as §3"}, "[13]": {"system": "REF52", "test": "Induction of microtubule depolymerization in rat REF52 cells after 30 mins by fluorescence assay", "type": "cell-based"}, "[14]": {"target": "Tubulin beta-6 chain (Arabidopsis thaliana) (UniProt P29514)", "test": "Effect on GFP-tagged tubulin beta6 polymerization in Arabidopsis thaliana (L.) Heynh assessed as growth of leading end at 25 uM after 10 mins by confocal microscopic analysis (reference value: 5.79 +/- 1.15 um/min)"}, "[15]": {"system": "REF52", "test": "Induction of microtubule depolymerization in rat REF52 cells at 27.5 uM after 5 to 30 mins by fluorescence assay relative to control", "type": "cell-based"}, "[16]": {"system": "REF52", "test": "Induction of microtubule depolymerization in rat REF52 cells at 27.5 to 55 uM after 30 mins by fluorescence assay relative to control", "type": "cell-based"}, "[17]": {"target": "Tubulin beta-6 chain (Arabidopsis thaliana) (UniProt P29514)", "test": "Effect on GFP-tagged tubulin beta6 polymerization in Arabidopsis thaliana (L.) Heynh assessed as shorten lagging end at 25 uM after 10 mins by confocal microscopic analysis (reference value: 3.57 +/- 2.33 um/min)"}, "[18]": {"system": "Arabidopsis thaliana", "test": "Effect on GFP-talin-tagged actin organization in Arabidopsis thaliana (L.) Heynh at 25 uM after 10 mins by confocal microscopic analysis", "how_it_was_run": "as §2"}, "[19]": {"system": "REF52", "test": "Induction of microtubule depolymerization in rat REF52 cells at 0.1 uM after 30 mins by fluorescence assay", "type": "cell-based", "how_it_was_run": "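Ref52 cells in serum-free DMEM, treated 30 min. Permeabilized with 3% paraformaldehyde and 0.5% Triton X-100, then fixed in 3% paraformaldehyde plus 1% glutaraldehyde, quenched with borohydride. Stained with anti-tubulin DM1A and Alexa 488 secondary, imaged by confocal microscopy. FiberScore gives total fluorescence associated with fibers. Mean ± standard error, Scheffe's test at p < 0.05.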"}, "[20]": {"system": "REF52", "test": "Induction of microtubule depolymerization in rat REF52 cells assessed as decrease in fluorescence associated with fibers at 27.5 uM incubated for 5 to 30 mins measured after 30 mins relative to control", "type": "cell-based", "parameters": "scale not given: the % may be the effect or the level left"}, "[21]": {"species_on_record": "Bos taurus", "test": "Inhibition of rhodamine-labeled bovine brain tubulin polymerization assessed as number of microtubules at 20 uM after 20 mins by fluorescence microscopic analysis relative to control; values are per cent of control"}, "[22]": {"species_on_record": "Bos taurus", "test": "Inhibition of rhodamine-labeled bovine brain tubulin polymerization assessed as shorter microtubules at 20 uM after 20 mins by fluorescence microscopic analysis relative to control; values are per cent of control"}, "[23]": {"system": "REF52", "test": "Induction of microtubule depolymerization in rat REF52 cells at 2 uM after 30 mins by fluorescence assay", "type": "cell-based"}, "[24]": {"system": "REF52", "test": "Induction of microtubule depolymerization in rat REF52 cells assessed as […] in ratio of soluble to insoluble tubulin fraction at 0.1 uM after 30 mins by Western blot analysis", "type": "cell-based", "how_it_was_run": "(§4)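 Ref52 rat embryonic fibroblasts grown in DMEM with 10% FCS at 37 °C/5% CO2 and dosed for 30 min in serum-free DMEM. Triton X-100 fractionation: 3 min extraction at room temperature in 50 mM MES pH 6.8 with 2.5 mM EGTA, 5 mM MgCl2 and 0.5% Triton. Equal volumes of soluble and insoluble fractions run on SDS-PAGE. Western blot with anti-tubulin DM1A and anti-actin C4, HRP chemiluminescence, band densitometry. Four independent experiments.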"}, "[25]": {"system": "REF52", "test": "Effect on actin depolymerization in rat REF52 cells assessed as effect on ratio of soluble to insoluble protein fraction at 0.1 uM after 30 mins by Western blot analysis", "type": "cell-based", "how_it_was_run": "as §4"}}, "note": "Active and inactive are the calls of the source. The calls are words filed in the database; no cut-off is given here.", "data": [{"smiles": "CC(C)=CCC[C@H](C)CC=O", "values": [{"measurement": "Activity", "setting": "[1]", "result": "inactive"}, {"measurement": "Activity", "setting": "[2]", "result": 1.66, "unit": "um/min"}, {"measurement": "Activity", "setting": "[3]", "result": "inactive"}, {"measurement": "Activity", "setting": "[4]", "result": "tde"}, {"measurement": "Activity", "setting": "[5]", "result": "inactive"}, {"measurement": "Activity", "setting": "[6]", "result": "inactive"}, {"measurement": "Activity", "setting": "[7]", "result": "inactive"}, {"measurement": "Activity", "setting": "[8]", "result": "inactive"}, {"measurement": "inhibition", "setting": "[9]", "result": "inactive"}, {"measurement": "Activity", "setting": "[10]", "result": 14.6, "unit": "um/min"}, {"measurement": "Activity", "setting": "[11]", "result": "inactive"}, {"measurement": "inhibition", "setting": "[12]", "result": "inactive"}, {"measurement": "Activity", "setting": "[13]", "result": "Dose-dependent effect"}, {"measurement": "Activity", "setting": "[14]", "result": 5.94, "unit": "um/min"}, {"measurement": "Activity", "setting": "[15]", "result": 60, "unit": "%"}, {"measurement": "Activity", "setting": "[16]", "result": 50, "unit": "%"}, {"measurement": "Activity", "setting": "[17]", "result": 7.48, "unit": "um/min"}, {"measurement": "Activity", "setting": "[18]", "result": "inactive"}]}, {"smiles": "CC[C@]1(O)C[C@@H]2CN(CCc3c([nH]c4ccccc34)[C@@](C(=O)OC)(c3cc4c(cc3OC)N(C)[C@H]3[C@@](O)(C(=O)OC)[C@H](OC(C)=O)[C@]5(CC)C=CCN6CC[C@]43[C@@H]65)C2)C1", "values": [{"measurement": "Activity", "setting": "[19]", "result": "Active"}]}, {"smiles": "CC(C)=CCC[C@@H](C)CC=O", "values": [{"measurement": "Activity", "setting": "[1]", "result": "inactive"}, {"measurement": "Activity", "setting": "[2]", "result": 0, "unit": "um/min"}, {"measurement": "Activity", "setting": "[20]", "result": 20, "unit": "%"}, {"measurement": "Activity", "setting": "[4]", "result": "tde"}, {"measurement": "residual activity", "setting": "[21]", "result": 40, "unit": "%"}, {"measurement": "Activity", "setting": "[5]", "result": "Active"}, {"measurement": "residual activity", "setting": "[22]", "result": 30, "unit": "%"}, {"measurement": "Activity", "setting": "[6]", "result": "inactive"}, {"measurement": "Activity", "setting": "[7]", "result": "inactive"}, {"measurement": "Activity", "setting": "[8]", "result": "Active"}, {"measurement": "Activity", "setting": "[10]", "result": 0, "unit": "um/min"}, {"measurement": "Activity", "setting": "[11]", "result": "Active"}, {"measurement": "Activity", "setting": "[13]", "result": "Dose-dependent effect"}, {"measurement": "Activity", "setting": "[14]", "result": 0, "unit": "um/min"}, {"measurement": "Activity", "setting": "[16]", "result": 20, "unit": "%"}, {"measurement": "Activity", "setting": "[17]", "result": 0, "unit": "um/min"}, {"measurement": "Activity", "setting": "[18]", "result": "inactive"}]}, {"smiles": "CC(=O)O[C@H]1C(=O)[C@@]2(C)[C@H]([C@H](OC(=O)c3ccccc3)[C@]3(O)C[C@H](OC(=O)[C@H](O)[C@@H](NC(=O)c4ccccc4)c4ccccc4)C(C)=C1C3(C)C)[C@]1(OC(C)=O)CO[C@@H]1C[C@@H]2O", "values": [{"measurement": "Activity", "setting": "[23]", "result": "Active"}]}, {"smiles": "COc1cc2c(c(OC)c1OC)-c1ccc(OC)c(=O)cc1[C@@H](NC(C)=O)CC2", "values": [{"measurement": "Activity", "setting": "[19]", "result": "Active"}, {"measurement": "Activity", "setting": "[24]", "result": "Active"}, {"measurement": "Activity", "setting": "[25]", "result": "inactive"}]}]}
